Screening data as filed in PubChem.
Most compounds without a hit are left out; they make up all but 6.6% or so of the library.
HUVEC prolif 384: inhibitors of HUVEC proliferation, primary screen, cell-based, 384-well; CellTiter-Glo luminescence, 72 h; stronger effect = lower value; viability, % at 10 µM (by protocol); 86,000 tested, 1.1% active;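 active = viability at or below 30%; inactive = viability above 30%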
H69AR growth 86K: proliferation blockers of H69AR lung cancer cells, primary screen, cell-based, human, 86K library | 85,000 tested, 6% active | H69AR lung tumor viability, ATP luminescence, 72 h; stronger effect = lower value | viability, % at 10 µM;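 active = viability at or below 40%; inactive = viability above 40%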;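 also: multidrug resistant small cell line overexpressing MRP-1 efflux transporter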
Lung fibro prol: antiproliferative effect on LL 47 fibroblasts – human, LL 47 cells, CellTiter-Glo luminescence, primary screen. LL 47 human lung fibroblast viability, ATP luminescence; stronger effect = lower value. viability, % at 10 µM. 85,000 tested, 1.1% active;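 active = viability at or below 50% in the single dose screen; inactive = viability above 50%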;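 also: compound exposure lasted 72 h before the ATP readout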
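Material: human LL 47 lung fibroblast cells; quantity: 1,150 cells/well; medium: IMEM plus 15% FBS; doses: 0.1% DMSO in all compound wells; timing: overnight attachment after seeding, then 72 h compound exposure at 37 °C; detection: CellTiter-Glo luminescence; measure: % viability of median cell-only signal; controls: cell-only wells, no compound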
Jurkat viability: cytotoxicity toward Jurkat T cells, primary screen, cytotoxicity control, cell-based, Jurkat E6.1, 60K MLSMR library; Jurkat E6.1 viability, ATP luminescence, 48 h; inhibition, % at 4 µM; 56,000 tested, 1.2% active; AID 463, 2006;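 active = inhibition above the mean inhibition of all tested compounds plus 3 SD, cut at about 28% in these data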
A number is an active result; 0 = inactive; - = no result shown.

SMILES	HUVEC prolif 384	H69AR growth 86K	Lung fibro prol	Jurkat viability
O=C(c1ccc(F)cc1)C1CCN(C(=O)NC2CCCCC2)CC1	0	0	0	-
O=C(Oc1ccc2c(c1)OCO2)c1cc2c(s1)CCC2	0	0	0	43
Cc1nc(-c2ccccc2)nc2[nH]c(-c3ccccc3)cc(=O)c12	0	15	0	-
CCOC(=O)N1CCN(C(=O)CS(=O)(=O)c2cn(Cc3ccc(F)cc3)c3ccccc23)CC1	-	-	-	0
COc1cc(C)c(Cl)cc1S(=O)(=O)n1cnc(C)c1	0	0	0	-
CCNc1oc(-c2cccc3ccccc23)nc1C#N	0	0	0	0
COc1ccc(N2CCN(C(=O)c3ccc(N4C(=O)NC5CC4(C)Oc4ccccc45)cc3)CC2)cc1 (centres undefined)	0	0	-	0
O=Cc1cn(CC(=O)N2CCCc3ccccc32)c2ccccc12	0	35.5	0	-
Cc1ccc(-c2nnc(SCC(=O)Nc3ccccc3F)o2)cc1	0	0	49	0
COc1ccccc1NC(=O)Cn1nnc(-c2ccccc2NC(=O)c2ccco2)n1	0	16	47	0
C=CCOn1c(C)c(C(C)=O)c2c3no[n+]([O-])c3ccc21	0	29	0	-
O=C(c1c(Cl)cccc1Cl)N1CCN(c2ccccn2)CC1	0	0	0	0
Cc1cc(C)c(S(=O)(=O)N2CCN(C)CC2)c(C)c1	0	0	0	0
COc1ccc(C=Nc2cccc3c(=O)[nH][nH]c(=O)c23)c2ccccc12	0	32	0	-
C=C(C)COc1ccc(-c2[nH]ncc2-c2ccccc2OC)c(O)c1	0	6.0	0	0
CCOc1ccc(-c2nn3c(-c4ccccc4)nnc3s2)cc1	19	0	0	0
N#CCCCSC1=C(C#N)C(c2ccccc2Cl)CC(=O)N1 (centres undefined)	0	0	0	0
CC(=O)NC(c1ccco1)c1ccc2cccnc2c1O (centres undefined)	4.6	0	2.2	74
Cc1ccc(-c2nc3n(n2)Cc2ccccc2-3)cc1	0	0	0	-
CCSc1nnc(NC(=O)NC(CC)(C(F)(F)F)C(F)(F)F)s1	0	13.8	0	-
COc1ccc(NC(=O)c2cc(-c3ccc(C)o3)nc3ccccc23)cc1OC	0	35	0	0
CCC(=O)N1CN(S(=O)(=O)c2ccc(C)cc2)CC1C (centres undefined)	0	0	0	0
COc1cc(OC)cc(-c2ncc3ccccn23)c1	0	38	0	-
CS(=O)(=O)N1CCC(C(=O)N2CCC(Cc3ccccc3)CC2)CC1	0	0	0	0
CCCCC(=O)O[C@H]1CC[C@H]2[C@@H]3CCc4cc(O)ccc4[C@H]3CC[C@]12C	8.9	1.1	0	-
SMILES	HUVEC prolif 384	H69AR growth 86K	Lung fibro prol	Jurkat viability
COCCn1nnnc1C(c1ccc(OC)c(OC)c1)N1CCN(c2nc3ccccc3s2)CC1 (centres undefined)	0	-	0	0
COc1ccccc1NC(=O)c1nc[nH]c1C(=O)Nc1ccccc1OC	0	39.4	0	0
O=C(CCn1c(=O)sc2ccccc21)NCCN1CCOCC1	0	0	0	0
O=C(Cn1cc2c(n1)CCCC2)NCCCN1CCN(c2ccccc2F)CC1	0	0	0	0
CCc1ccc(NC(=O)CSc2nc3n[nH]c(C)c3c(=N)n2-c2cccc(OC)c2)cc1	0	10	0	-
COc1ccc(NC(=O)Cn2nnc(C(=O)NCc3ccccc3)c2N)cc1Cl	0	28	0	0
CC(NC(=O)C1CCCCC1)C(c1cccs1)N1CCN(C)CC1 (centres undefined)	-	-	-	0
O=C(c1cncc(Br)c1)N1CCc2ccccc2C1	0	0	0	-
CCN(CC)S(=O)(=O)c1ccc(S(=O)(=O)Nc2ccc3c(c2)oc2ccccc23)cc1	0	33	0	-
O=C(CN1CCc2ccccc2C1)c1cccs1	0	0	-	0
C=CCNC1=C(Cl)C(=O)N(c2ccccc2Cl)C1=O	0	0	0	0
O=c1[nH]c(=O)n(Cc2ccco2)c2c1C(C(F)(F)F)(C(F)(F)F)N=C(CCc1ccccc1)N2	0	0	0	-
COc1cc(CNc2ccc3[nH]c(=O)[nH]c3c2)cc(Br)c1OCC(=O)NC(C)(C)C	0	9.9	0	-
